Data taken from ChEMBL document CHEMBL3792366, “Role of disulfide linkage in action of bis(dialkylaminethiocarbonyl)disulfides as potent double-Edged microbicidal spermicide: Design, synthesis and biology” (Eur J Med Chem, 2016).
≈ marks a conversion by molar mass, not a printed value. Calls of active or inactive are those of the source. No cut-off for these calls is given here.

Key:
Trichomonas vaginalis [1] = assay: Antitrichomonas activity against metronidazole-resistant trophozoite stage of Trichomonas vaginalis ATCC 50143 assessed as cell viability under anaerobic condition after 48 hrs by trypan blue exclusion assay; type: functional; conditions: ATCC 50143, 48 h
In short: (§1)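 Log-phase T. vaginalis grown in TYM with 10% FCS, vitamin mix and penicillin/streptomycin at 37 °C. Compounds were made as 100 µg/mL DMSO stocks and serially diluted in TYM down to 0.1 µg/mL; DMSO/TYM served as vehicle. Parasites were incubated anaerobically at 37 °C, and viability was checked by trypan blue exclusion from 3 to 48 h. MIC = lowest concentration killing all cells by 48 h; each test was repeated three times.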

Candida parapsilosis = assay: Antifungal activity against Candida parapsilosis ATCC 22019 after 48 hrs by broth microdilution method; type: functional; conditions: Lodderomyces parapsilosis, ATCC 22019, 48 h
In short: (§2)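 NCCLS broth microdilution in RPMI 1640 buffered with MOPS; starting inoculum 1–5 × 10^3 CFU/mL; plates incubated at 35 °C; MIC read after 48 h.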

Sporothrix schenckii = assay: Antifungal activity against Sporothrix schenckii after 48 hrs by broth microdilution method; type: functional; in short: as §2
Candida albicans = assay: Antifungal activity against Candida albicans after 48 hrs by broth microdilution method; type: functional; in short: as §2
[2] = Toxicity in Lactobacillus jensenii ATCC 25258 after 72 hrs
Cryptococcus neoformans = assay: Antifungal activity against Cryptococcus neoformans after 48 hrs by broth microdilution method; type: functional; in short: as §2
[3] = system: Trichophyton mentagrophytes; assay: Antifungal activity against Trichophyton mentagrophytes after 48 hrs by broth microdilution method; type: functional; in short: as §2
[4] = Spermicidal activity in human sperms assessed as motility measured within 30 secs by phase contrast microscopy; type: functional, Sperm
In short: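 Liquefied human semen (0.05 mL) was added to 0.25 mL test solution and vortexed 10 s at low speed. Motile sperm were scored visually under phase contrast in five fields within 30 s; assays in triplicate; MEC = minimum effective concentration.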

HeLa = assay: Cytotoxicity against human HeLa cells after 5 hrs by lactate dehydrogenase release assay; type: cell-based
In short: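 HeLa cells were seeded at 2×10^4/well in triplicate and grown 24 h at 37 °C in 5% CO2. The DMEM was then replaced with medium holding serially diluted compound, and plates were incubated 5 h. LDH release in the supernatant was measured colorimetrically at 490 nm, and IC50 was derived from it.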

[5] = Selectivity index, ratio of IC50 for Lactobacillus jensenii ATCC 25258 to MIC for trophozoite stage of Trichomonas vaginalis clinical isolate
Trichomonas vaginalis [6] = assay: Antitrichomonas activity against trophozoite stage of Trichomonas vaginalis clinical isolate assessed as cell viability under anaerobic condition after 48 hrs by trypan blue exclusion assay; type: functional; in short: as §1
[7] = Selectivity index, ratio of IC50 for Lactobacillus jensenii ATCC 25258 to MIC for metronidazole resistant trophozoite stage of Trichomonas vaginalis ATCC 50143
Trichomonas vaginalis [8] = assay: Antitrichomonas activity against metronidazole-susceptible Trichomonas vaginalis in sc dosed mouse assessed as pustule formation at 5 ug administered daily measured after 5 days (reference value: 109 mm'2); type: functional
Trichomonas vaginalis [9] = assay: Antitrichomonas activity against metronidazole-susceptible Trichomonas vaginalis in sc dosed mouse assessed as spleen weight at 5 ug administered daily measured after 7 days (reference value: 0.59 g); type: functional
Trichomonas vaginalis [10] = assay: Antitrichomonas activity against metronidazole-susceptible Trichomonas vaginalis in sc dosed mouse assessed as pustule formation at 5 ug administered daily measured after 7 days (reference value: 190 mm'2); type: functional
Trichomonas vaginalis [11] = assay: Selectivity ratio of MIC for metronidazole-resistant trophozoite stage of Trichomonas vaginalis ATCC 50143 to MIC for metronidazole-susceptible trophozoite stage of Trichomonas vaginalis; type: functional
Trichomonas vaginalis [12] = assay: Potency index, ratio of metronidazole MIC to compound MIC for metronidazole-resistant trophozoite stage of Trichomonas vaginalis ATCC 50143; type: functional
Trichomonas vaginalis [13] = assay: Antitrichomonas activity against Trichomonas vaginalis assessed as reduction in free thiol levels in parasite membrane at MIC after 24 hrs by fluorescence microscopy; type: functional, organism-based

Row | Compound | MIC (Trichomonas vaginalis [1]) | MIC (Candida parapsilosis) | MIC (Sporothrix schenckii) | MIC (Candida albicans) | IC50 [2] | MIC (Cryptococcus neoformans) | MIC [3] | MEC [4] | IC50 (HeLa) | Selectivity Index [5] | MIC (Trichomonas vaginalis [6]) | Selectivity Index [7] | Activity (Trichomonas vaginalis [8]) | Activity (Trichomonas vaginalis [9]) | Activity (Trichomonas vaginalis [10]) | Selectivity ratio (Trichomonas vaginalis [11]) | Ratio (Trichomonas vaginalis [12]) | Activity (Trichomonas vaginalis [13])
1 | S=C(SCCN1CCCC1)N1CCN(C(=S)SSC(=S)N2CCN(C(=S)SCCN3CCCC3)CC2)CC1 | > 149 µM | 74.7 µM (≈ 50 µg/mL) | 74.7 µM (≈ 50 µg/mL) | 74.7 µM (≈ 50 µg/mL) | 6.08 mM | 74.7 µM (≈ 50 µg/mL) | 74.7 µM (≈ 50 µg/mL) | 0.002% | 2.74 mM | 58 | 46.7 µM (≈ 31.2 µg/mL) | > 18 |  |  |  |  |  | 
2 | Cc1ncc([N+](=O)[O-])n1CCO [METRONIDAZOLE] | 292 µM (≈ 50 µg/mL) |  |  |  |  |  |  |  |  |  | 11.6 µM (≈ 1.99 µg/mL) |  | 15 mm2 | 0.5 g | 7.59 mm2 | 25 |  | 
3 | C=CCN1CCN(C(=S)SSC(=S)N2CCN(CC=C)CC2)CC1 | 62 µM (≈ 25 µg/mL) | 124 µM (≈ 49.9 µg/mL) | > 124 µM | 62 µM (≈ 25 µg/mL) | 3.61 mM | > 124 µM | 124 µM (≈ 49.9 µg/mL) | 0.001% | 1.34 mM | 86 | 15.5 µM (≈ 6.24 µg/mL) | 21 |  |  |  |  | 2 | 
4 | S=C(SSC(=S)N1CCN(CCN2CCOCC2)CC1)N1CCN(CCN2CCOCC2)CC1 | 45.5 µM (≈ 25 µg/mL) | > 91 µM | 91 µM (≈ 49.9 µg/mL) | > 91 µM | 6.48 mM | > 91 µM | 91 µM (≈ 49.9 µg/mL) | 0.005% | 0.169 mM | 7 | 22.7 µM (≈ 12.5 µg/mL) | 3 |  |  |  |  | 2 | 
5 | CN(C)C(=S)SSC(=S)N(C)C [THIRAM] | 12.9 µM (≈ 3.1 µg/mL) | 51.8 µM (≈ 12.5 µg/mL) | 51.8 µM (≈ 12.5 µg/mL) | 6.5 µM (≈ 1.56 µg/mL) | 8.39 mM | 3.2 µM (≈ 0.769 µg/mL) | 6.5 µM (≈ 1.56 µg/mL) | 0.01% | 2.43 mM | 188 | 12.9 µM (≈ 3.1 µg/mL) | 188 | 15 mm2 | 0.3 g | 4.45 mm2 |  | 16 | Active
6 | CC1CCN(C(=S)SSC(=S)N2CCC(C)CC2)CC1 | 35.8 µM (≈ 12.5 µg/mL) | 143 µM (≈ 49.9 µg/mL) | 35.8 µM (≈ 12.5 µg/mL) | 17.9 µM (≈ 6.24 µg/mL) |  | 8.9 µM (≈ 3.1 µg/mL) | 35.8 µM (≈ 12.5 µg/mL) | 1% |  |  | 35.8 µM (≈ 12.5 µg/mL) |  |  |  |  |  | 4 | 
7 | CCOC(=O)N1CCN(C(=S)SSC(=S)N2CCN(C(=O)OCC)CC2)CC1 | 13.3 µM (≈ 6.21 µg/mL) | 53.4 µM (≈ 24.9 µg/mL) | 107 µM (≈ 49.8 µg/mL) | 53.4 µM (≈ 24.9 µg/mL) |  | 26.7 µM (≈ 12.5 µg/mL) | 107 µM (≈ 49.8 µg/mL) | 1% |  |  | 13.3 µM (≈ 6.21 µg/mL) |  |  |  |  |  | 8 | 
8 | CN(Cc1ccccc1)C(=S)SSC(=S)N(C)Cc1ccccc1 | 31.8 µM (≈ 12.5 µg/mL) | > 127 µM | 31.8 µM (≈ 12.5 µg/mL) | 31.8 µM (≈ 12.5 µg/mL) |  | 7.9 µM (≈ 3.1 µg/mL) | 63.6 µM (≈ 25 µg/mL) | >1% |  |  | 7.9 µM (≈ 3.1 µg/mL) |  |  |  |  | 4 | 4 | 
